Results published in ChEMBL document CHEMBL1157555, “Synthesis and pharmacological evaluation of novel 1,3,8- and 1,3,7,8-substituted xanthines as adenosine receptor antagonists” (Bioorg Med Chem, 2010).

Legend:
Assay type in all cases: cell-based
[1] = molecular target: T1, Adenosine receptor A1 (Homo sapiens) (UniProt P30542); experiment: Displacement of [3H]DPCPX from human recombinant adenosine A1 receptor expressed in CHO cells at 1 uM by microplate beta scintillation counter
T1 sequence (whole entry): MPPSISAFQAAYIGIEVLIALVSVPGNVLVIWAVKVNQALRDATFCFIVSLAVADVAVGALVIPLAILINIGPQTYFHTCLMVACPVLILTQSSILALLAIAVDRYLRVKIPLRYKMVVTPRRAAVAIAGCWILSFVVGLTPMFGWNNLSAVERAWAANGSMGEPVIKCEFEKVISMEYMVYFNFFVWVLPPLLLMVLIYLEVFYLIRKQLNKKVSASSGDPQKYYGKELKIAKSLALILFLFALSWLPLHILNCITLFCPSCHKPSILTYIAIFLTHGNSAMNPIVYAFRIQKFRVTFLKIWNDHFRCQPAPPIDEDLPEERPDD
In short: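 Membranes from CHO cells expressing human A1 were labelled with 2 nM [3H]DPCPX. Non-specific binding was defined with (R)-PIA. Incubation ran 60 min at 25 °C, then samples were filtered and counted by beta scintillation. IC50 came from non-linear regression, and Ki from Cheng–Prusoff. Weak or poorly soluble compounds were reported as % inhibition of specific binding at a single concentration. Mean of 3 experiments, each in duplicate.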

[2] = molecular target: Adenosine receptor A2a (Homo sapiens, UniProt P29274); experiment: Displacement of [3H]ZM241385 from human recombinant adenosine A2A receptor expressed in human HeLa cells at 1 uM by microplate beta scintillation counter
In short: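 Competition used HeLa cell membranes expressing human A2A with [3H]ZM241385. Non-specific binding was set with NECA. Incubation was 30 min at 25 °C, then filtration and beta scintillation counting. IC50 from non-linear regression was converted to Ki (Cheng–Prusoff). Weak or poorly soluble compounds were reported as % inhibition of specific binding at a single concentration. Three experiments, each in duplicate.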

[3] = molecular target: T2, Adenosine receptor A2b (Homo sapiens) (UniProt P29275); experiment: Displacement of [3H]DPCPX from human recombinant adenosine A2B receptor expressed in HEK293 cells at 1 uM by microplate beta scintillation counter
T2 sequence (whole entry): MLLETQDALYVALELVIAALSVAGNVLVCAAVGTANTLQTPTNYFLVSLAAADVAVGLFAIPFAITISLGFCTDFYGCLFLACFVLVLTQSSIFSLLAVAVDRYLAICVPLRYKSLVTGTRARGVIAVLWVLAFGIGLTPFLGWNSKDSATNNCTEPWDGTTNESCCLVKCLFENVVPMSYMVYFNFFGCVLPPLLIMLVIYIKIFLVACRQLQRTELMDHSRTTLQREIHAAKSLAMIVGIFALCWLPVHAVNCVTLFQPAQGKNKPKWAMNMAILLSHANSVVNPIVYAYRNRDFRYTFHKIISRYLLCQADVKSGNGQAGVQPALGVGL
In short: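 Membranes from HEK-293 cells expressing human A2B were labelled with 35 nM [3H]DPCPX. Incubation ran 30 min at 25 °C, followed by filtration and beta scintillation counting. IC50 was fitted by non-linear regression and converted to Ki by Cheng–Prusoff. Weak or poorly soluble compounds were given as % inhibition of specific binding at a single concentration. n = 3, each in duplicate.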

[4] = molecular target: T3, Adenosine receptor A3 (Homo sapiens) (UniProt P0DMS8); experiment: Displacement of [3H]NECA from human recombinant adenosine A3 receptor expressed in human HeLa cells at 1 uM by microplate beta scintillation counter
T3 sequence (whole entry): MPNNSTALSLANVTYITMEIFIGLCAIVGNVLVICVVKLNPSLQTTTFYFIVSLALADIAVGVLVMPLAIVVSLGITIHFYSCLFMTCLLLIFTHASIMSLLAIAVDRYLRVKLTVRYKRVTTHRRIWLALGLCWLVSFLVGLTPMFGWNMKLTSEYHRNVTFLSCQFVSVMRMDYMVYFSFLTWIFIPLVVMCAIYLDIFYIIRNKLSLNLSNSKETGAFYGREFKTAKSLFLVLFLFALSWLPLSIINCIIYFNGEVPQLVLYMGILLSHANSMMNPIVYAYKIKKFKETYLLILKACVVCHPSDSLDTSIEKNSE
In short: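 HeLa-A3 cell membranes were labelled with 30 nM [3H]NECA. Non-specific binding was defined with (R)-PIA. After 180 min at 25 °C, samples were filtered and counted by beta scintillation. Ki was calculated by Cheng–Prusoff from IC50 obtained by non-linear regression. Weak or poorly soluble compounds were reported as % inhibition of specific binding at a single concentration. Mean of 3 experiments in duplicate.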

Adenosine receptor A2a, sequence (P29274 whole entry): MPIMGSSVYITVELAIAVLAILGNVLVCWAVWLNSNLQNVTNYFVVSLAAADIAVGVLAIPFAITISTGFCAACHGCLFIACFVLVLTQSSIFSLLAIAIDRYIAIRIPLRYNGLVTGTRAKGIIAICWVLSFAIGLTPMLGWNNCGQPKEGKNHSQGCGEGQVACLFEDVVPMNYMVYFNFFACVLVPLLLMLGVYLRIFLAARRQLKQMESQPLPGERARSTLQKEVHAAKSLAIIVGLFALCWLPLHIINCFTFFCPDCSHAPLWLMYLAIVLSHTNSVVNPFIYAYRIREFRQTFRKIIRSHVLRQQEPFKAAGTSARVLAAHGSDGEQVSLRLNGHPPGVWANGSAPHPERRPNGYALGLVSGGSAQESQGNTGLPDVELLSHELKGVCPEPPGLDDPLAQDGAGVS

Row | SMILES | Activity [1] [%] | Activity [2] [%] | Activity [3] [%] | Activity [4] [%]
1 | CCn1c(=O)c2[nH]c(Cc3ccco3)nc2n(Cc2ccccc2)c1=O | 23 | 9 | 34 | 30
2 | CCn1c(=O)c2[nH]c(Cc3ccccc3)nc2n(CCS(=O)(=O)CC)c1=O | 6 | 1 | 55 | 6
3 | CCCn1c(=O)c2[nH]c(Cc3ccccc3)nc2n(CC2CCCO2)c1=O (stereo not drawn) | 2 | 24 | 32 | 10
4 | O=c1c2[nH]c(Cc3cccs3)nc2n(CC2CCCCC2)c(=O)n1CC1CCCCC1 | 4 | 50 | 1 | 16
5 | CCn1c(=O)c2c(nc(Cc3c(F)cccc3F)n2C)n(Cc2ccccc2)c1=O | 21 | 28 | 48 | 4
6 | Cn1c(=O)c2[nH]c(Cc3cccs3)nc2n(CC2CCCCC2)c1=O | 42 | 11 | 2 | 2
7 | CCn1c(=O)c2[nH]c(Cc3c(F)cccc3F)nc2n(Cc2ccccc2)c1=O | 23 | 1 | 8 | 1
8 | CCn1c(=O)c2[nH]c(Cc3ccccc3)nc2n(CC[S+]([O-])CC)c1=O (stereo not drawn) | 5 | 0 | 0 | 3
9 | CCn1c(=O)c2[nH]c(Cc3cccs3)nc2n(Cc2ccccc2)c1=O | 22 | 6 | 52 | 39
10 | CCn1c(=O)c2[nH]c(Cc3c(F)cccc3F)nc2n(Cc2cccs2)c1=O | 28 | 21 | 52 | 38
11 | O=c1c2[nH]c(-c3cccs3)nc2n(CC2CCCCC2)c(=O)n1CC1CCCCC1 | 2 | 14 | 10 | 2

The remaining lines, values ahead:

Row | Activity [1] [%] | Activity [2] [%] | Activity [3] [%] | Activity [4] [%] | SMILES
12 | 17 | 2 | 26 | 1 | CCCn1c(=O)c2c(nc(-c3ccccc3)n2C)n(CCSCC)c1=O
13 | 35 | 0 | 18 | 35 | CCn1c(=O)c2[nH]c(-c3ccccc3)nc2n(CCS(=O)(=O)CC)c1=O
14 | 15 | 13 | 2 | 15 | CCCn1c(=O)c2[nH]c(Cc3ccccc3)nc2n(CCS(=O)(=O)CC)c1=O
15 | 10 | 7 | 1 | 18 | CCCn1c(=O)c2[nH]c(Cc3ccccc3)nc2n(CC[S+]([O-])CC)c1=O (stereo not drawn)
16 | 19 | 28 | 46 | 17 | CCOCCn1c(=O)n(CC)c(=O)c2[nH]c(-c3ccc(-c4ccccc4)cc3)nc21
17 | 33 | 8 | 12 | 1 | CCCn1c(=O)c2[nH]c(Cc3ccccc3)nc2n(CCSCC)c1=O
18 | 29 | 20 | 32 | 0 | CCn1c(=O)c2[nH]c(-c3ccccc3)nc2n(CC[S+]([O-])CC)c1=O (stereo not drawn)
19 | 34 | 0 | 5 | 10 | CCSCCn1c(=O)n(CC)c(=O)c2[nH]c(Cc3ccccc3)nc21
20 | 7 | 4 | 22 | 17 | CCSCCn1c(=O)n(CC)c(=O)c2[nH]c(-c3ccc(-c4ccccc4)cc3)nc21
21 | 39 | 6 | 24 | 47 | CCCn1c(=O)c2[nH]c(-c3ccccc3)nc2n(CCOCC)c1=O
22 | 22 | 13 | 5 | 2 | CCCn1c(=O)c2[nH]c(Cc3ccccc3)nc2n(CCOCC)c1=O
